Test results reported in ChEMBL document CHEMBL1772939, “Ferruginenes A-C from Rhododendron ferrugineum and their cytotoxic evaluation” (J Nat Prod, 2011).
Calls of active or inactive are those of the source. The rule behind the calls is not given here.

How the values were obtained:
[1] = molecular target: Cannabinoid receptor 1 (Homo sapiens) (UniProt P21554); experiment: Binding affinity to CB1 receptor at 20 uM by radioligand displacement assay
[2] = tested on: HEK293; experiment: Cytotoxicity against human HEK293 cells assessed as cell viability after 24 hrs by tryptan blue staining-based cell counting; details: HEK293, 24 h
Summary of the method: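 HEK293 cells from ATCC, kept in DMEM with 10% heat-inactivated FBS, 1% L-glutamine, 1% penicillin/streptomycin, 37 C, 5% CO2. Seeded at 0.1 × 10^6 cells/mL in 24-well plates, grown 24 h, then exposed to compounds or 0.3% DMSO solvent for 24 h. Trypsinized cells stained with 0.4% trypan blue and counted by viability analyzer; IC50 from three independent experiments.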

[3] = Cytotoxicity against human HeLaS3 cells assessed as cell viability after 24 hrs by tryptan blue staining-based cell counting; format: functional; details: HeLa S3, 24 h
Summary of the method: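 HeLa-S3 cervix carcinoma cells (ATCC) grown in RPMI 1640 with 10% heat-inactivated FBS, 1% L-glutamine, 1% penicillin/streptomycin at 37 C, 5% CO2. Plated at 0.1 × 10^6 cells/mL for 24 h, then treated 24 h with compounds or 0.3% DMSO. Cells trypsinized, stained with 0.4% trypan blue, counted on a viability analyzer; IC50 from three independent experiments.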

[4] = tested on: HL-60; experiment: Cytotoxicity against human HL60 cells assessed as cell viability after 24 hrs by tryptan blue staining-based cell counting; format: functional; details: HL-60, 24 h
Summary of the method: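 HL-60 promyelocytic leukemia cells (ATCC) kept in RPMI 1640 with 10% heat-inactivated FBS, 1% L-glutamine, 1% penicillin/streptomycin, 37 C, 5% CO2. Seeded at 0.1 × 10^6 cells/mL, grown 24 h, then exposed 24 h to compounds or 0.3% DMSO solvent. Suspension cells stained with 0.4% trypan blue and counted on a viability analyzer; IC50 from three independent experiments.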

[5] = molecular target: T1, 5-hydroxytryptamine receptor 1A (Homo sapiens) (UniProt P08908); experiment: Binding affinity to 5HT1A receptor at 20 uM by radioligand displacement assay
T1 sequence (whole entry): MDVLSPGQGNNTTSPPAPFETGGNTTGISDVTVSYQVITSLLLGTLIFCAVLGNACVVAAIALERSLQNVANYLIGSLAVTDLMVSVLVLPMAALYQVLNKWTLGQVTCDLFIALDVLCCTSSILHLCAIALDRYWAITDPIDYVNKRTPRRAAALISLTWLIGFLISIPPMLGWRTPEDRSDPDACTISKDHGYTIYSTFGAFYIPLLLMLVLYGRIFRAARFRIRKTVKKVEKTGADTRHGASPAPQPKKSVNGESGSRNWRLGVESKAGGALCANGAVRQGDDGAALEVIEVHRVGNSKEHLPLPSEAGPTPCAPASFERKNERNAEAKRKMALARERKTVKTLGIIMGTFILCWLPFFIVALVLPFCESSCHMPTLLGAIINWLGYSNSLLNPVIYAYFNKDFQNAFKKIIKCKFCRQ

[6] = molecular target: Cannabinoid receptor 2 (Homo sapiens) (UniProt P34972); experiment: Binding affinity to CB2 receptor at 20 uM by radioligand displacement assay
[7] = molecular target: Transient receptor potential cation channel subfamily V member 1 (Homo sapiens) (UniProt Q8NER1); experiment: Binding affinity to TRPV1 receptor at 20 uM by radioligand displacement assay
[8] = tested on: MCF7; experiment: Cytotoxicity against human MCF7 cells assessed as cell viability after 24 hrs by tryptan blue staining-based cell counting; format: functional; details: MCF7, 24 h
Summary of the method: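 MCF-7 breast adenocarcinoma cells (ATCC) in DMEM with 10% heat-inactivated FBS, 1% L-glutamine, 1% penicillin/streptomycin, 37 C, 5% CO2. Cultured at 0.2 × 10^6 cells/mL for 48 h before 24 h exposure to compounds or 0.3% DMSO. Trypsinized cells stained with 0.4% trypan blue and counted on a viability analyzer; IC50 from three independent experiments.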

Cannabinoid receptor 2 (Homo sapiens), sequence (P34972 whole entry): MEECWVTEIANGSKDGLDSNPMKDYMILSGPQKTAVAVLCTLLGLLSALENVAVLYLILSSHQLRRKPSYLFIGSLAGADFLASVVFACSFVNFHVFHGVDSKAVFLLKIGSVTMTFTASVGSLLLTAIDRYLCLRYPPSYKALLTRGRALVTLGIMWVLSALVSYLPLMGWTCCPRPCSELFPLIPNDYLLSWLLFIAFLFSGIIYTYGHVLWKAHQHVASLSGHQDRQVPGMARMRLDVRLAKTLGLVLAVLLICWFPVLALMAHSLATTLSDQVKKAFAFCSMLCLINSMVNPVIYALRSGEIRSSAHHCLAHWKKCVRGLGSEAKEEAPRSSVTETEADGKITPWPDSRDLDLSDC
Transient receptor potential cation channel subfamily V member 1 (Homo sapiens), sequence (Q8NER1 whole entry): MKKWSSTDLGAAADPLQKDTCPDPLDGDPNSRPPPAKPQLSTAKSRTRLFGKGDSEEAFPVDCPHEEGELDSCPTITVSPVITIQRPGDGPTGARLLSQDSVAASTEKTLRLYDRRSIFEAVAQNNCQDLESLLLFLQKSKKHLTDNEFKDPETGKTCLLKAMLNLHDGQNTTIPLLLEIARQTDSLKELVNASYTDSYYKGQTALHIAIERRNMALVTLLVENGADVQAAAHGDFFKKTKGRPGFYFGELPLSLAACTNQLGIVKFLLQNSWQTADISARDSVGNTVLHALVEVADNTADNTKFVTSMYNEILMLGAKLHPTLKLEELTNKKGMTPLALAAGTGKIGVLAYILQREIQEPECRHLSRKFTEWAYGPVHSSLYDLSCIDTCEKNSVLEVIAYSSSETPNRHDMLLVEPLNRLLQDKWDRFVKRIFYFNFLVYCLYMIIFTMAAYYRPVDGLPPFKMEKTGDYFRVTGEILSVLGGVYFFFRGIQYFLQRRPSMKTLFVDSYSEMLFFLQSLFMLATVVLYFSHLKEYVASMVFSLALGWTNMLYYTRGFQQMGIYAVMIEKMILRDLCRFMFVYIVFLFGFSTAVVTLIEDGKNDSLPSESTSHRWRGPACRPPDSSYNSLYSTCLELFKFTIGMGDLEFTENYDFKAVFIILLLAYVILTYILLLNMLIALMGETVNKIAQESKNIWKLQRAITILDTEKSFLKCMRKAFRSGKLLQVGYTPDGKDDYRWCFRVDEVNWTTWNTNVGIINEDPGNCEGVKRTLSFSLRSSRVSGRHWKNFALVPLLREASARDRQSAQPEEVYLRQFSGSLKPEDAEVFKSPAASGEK
Cannabinoid receptor 1 (Homo sapiens), sequence (P21554 whole entry): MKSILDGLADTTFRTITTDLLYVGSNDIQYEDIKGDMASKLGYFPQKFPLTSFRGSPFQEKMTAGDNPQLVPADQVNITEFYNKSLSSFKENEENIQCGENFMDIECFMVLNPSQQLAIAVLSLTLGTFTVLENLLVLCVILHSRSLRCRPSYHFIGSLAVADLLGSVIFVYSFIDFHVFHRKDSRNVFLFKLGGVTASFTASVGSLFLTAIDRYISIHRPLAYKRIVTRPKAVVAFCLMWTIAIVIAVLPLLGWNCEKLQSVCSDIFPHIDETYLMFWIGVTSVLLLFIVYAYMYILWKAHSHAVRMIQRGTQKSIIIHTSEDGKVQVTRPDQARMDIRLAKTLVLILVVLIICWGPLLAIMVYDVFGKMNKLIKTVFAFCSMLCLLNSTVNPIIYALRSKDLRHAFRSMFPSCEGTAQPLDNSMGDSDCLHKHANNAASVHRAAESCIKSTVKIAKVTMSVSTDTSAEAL

Activity [1]	Activity [5]	Activity [6]	Activity [7]	Compound	IC50 [2] [µM]	IC50 [3] [µM]	IC50 [4] [µM]	IC50 [8] [µM]
inactive	inactive	inactive	inactive	C=C(C)C(O)CCC(=C)[C@@H]1CC[C@](C)(O)[C@H]2Oc3cc(C)cc(O)c3[C@@H]12 (some centres not stated) [FERRUGINENE A]	–	> 20	> 20	> 20
inactive	inactive	inactive	Active	C=C(C/C=C/C(C)(C)O)[C@@H]1CC[C@](C)(O)[C@H]2Oc3cc(C)cc(O)c3[C@@H]12 [FERRUGINENE B]	–	> 20	> 20	> 20

Compound	Activity [1]	Activity [5]	Activity [6]	Activity [7]	IC50 [2] [µM]	IC50 [3] [µM]	IC50 [4] [µM]	IC50 [8] [µM]
C=C(C)C(O)CCC(=C)[C@@H]1CCC(C)=C[C@H]1c1c(O)cc(C)cc1O (mixture of isomers) [FERRUGINENE C]	inactive	inactive	Active	inactive	> 20	> 20	> 13.7	> 20
